Test results as given in ChEMBL document CHEMBL1130212, “Synthesis and structure-activity relationships of 6,7-benzomorphan derivatives as antagonists of the NMDA receptor-channel complex” (J Med Chem, 1997).

How the values were obtained:
Mus musculus [1] = experiment: The ID50 values represent the effective dose at which half of the mice were protected against the lethality induced by 200 mg/kg NMDA; assay type: functional; details: read-out: ID50 (the source's name)
Method in brief: (§1)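 Male mice (20 to 30 g), groups of five, given test compound s.c. (0.01 mL/g) at different doses; NMDA 200 mg/kg i.p. 15 min later. Each mouse observed 20 min in an individual jar; percentage dying recorded. ID50 from log-probit analysis of four doses, or mean ± SEM of up to four independent experiments.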

Glutamate NMDA receptor = experiment: Inhibition of [3H]MK-801 binding to N-methyl-D-aspartate glutamate receptor in rat brain cortical membranes.; assay type: cell membranes, Membrane
Mus musculus [2] = experiment: Effective dose at which half of the mice were protected against the lethality induced by 200 mg/kg NMDA.; assay type: functional; details: read-out: ID50 (the source's name); method in brief: as §1
Mu-type opioid receptor = Mu-type opioid receptor (Rattus norvegicus, UniProt P33535); experiment: Inhibition of [3H]dihydromorphine binding to opioid receptor mu 1 in rat brain cortical membranes.; assay type: cell membranes, Membrane
Method in brief: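 Rat brain without cerebellum membranes incubated 30 min at 25 °C with 0.5 nmol/L [3H]dihydromorphine. Binding stopped by rapid filtration; filter radioactivity counted by scintillation. Ki from computer-aided curve fitting.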

Mus musculus [3] = experiment: The ID50 value represent the effective dose at which half of the mice were protected against the lethality induced by 200 mg/kg NMDA; assay type: functional; details: read-out: ID50 (the source's name); method in brief: as §1

Mu-type opioid receptor, sequence (P33535 whole entry): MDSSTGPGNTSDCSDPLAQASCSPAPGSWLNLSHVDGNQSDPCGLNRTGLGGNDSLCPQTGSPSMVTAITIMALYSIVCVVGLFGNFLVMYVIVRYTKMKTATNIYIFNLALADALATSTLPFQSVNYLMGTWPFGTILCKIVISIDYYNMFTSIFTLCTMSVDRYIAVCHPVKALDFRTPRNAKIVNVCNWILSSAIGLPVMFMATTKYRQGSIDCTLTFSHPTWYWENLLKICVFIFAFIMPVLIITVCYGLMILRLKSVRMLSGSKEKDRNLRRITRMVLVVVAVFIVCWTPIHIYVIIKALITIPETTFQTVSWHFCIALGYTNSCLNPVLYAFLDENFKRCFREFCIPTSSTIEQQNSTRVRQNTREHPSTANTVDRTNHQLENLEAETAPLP

| Structure (SMILES) | ED50 (Mus musculus [1]) [mg/kg] | Ki (Glutamate NMDA receptor) [nM] | ED50 (Mus musculus [2]) [mg/kg] | Ki (Mu-type opioid receptor) [nM] | ED50 (Mus musculus [3]) [mg/kg] |
| --- | --- | --- | --- | --- | --- |
| COCCCN1CC[C@]2(C)c3cc(O)ccc3C[C@@H]1[C@@H]2C | > 30 | 991 | – | – | – |
| C=CCN1CCC2(C)c3c(O)cccc3CC1C2(C)C (configuration not stated) | – | 106 | 1.7 | – | – |
| CO[C@@H](C)CN1CC[C@@]2(C)c3ccccc3C[C@@H]1C2(C)C | – | 15.8 | 23 | 144 | – |
| C=CCN1CCC2(C)c3cc(O)ccc3CC1C2(C)C (configuration not stated) | – | 380 | 4.7 | – | – |
| CO[C@@H](C)CN1CC[C@@]2(C)c3c(O)cccc3C[C@@H]1C2(C)C | – | 15 | 0.8 | 20.9 | – |
| CO[C@H](C)CN1CC[C@@]2(C)c3c(O)cccc3C[C@@H]1C2(C)C | – | 34 | 0.5 | 11400 | – |
| COC(C)(C)CN1CC[C@]2(C)c3cc(O)ccc3C[C@@H]1[C@H]2C | – | 221 | 5.5 | – | – |
| C=CCN1CC[C@]2(C)c3cc(O)ccc3C[C@@H]1[C@@H]2C | – | 1500 | > 30 | – | – |
| CCCN1CC[C@]2(C)c3cc(O)ccc3C[C@@H]1[C@@H]2C | – | 588 | > 30 | – | – |
| CC[C@@H](CN1CC[C@]2(C)c3cc(O)ccc3C[C@@H]1[C@H]2C)OC | – | 66 | 0.3 | – | – |
| CCCN1CC[C@@]2(C)c3cc(O)ccc3C[C@H]1[C@@H]2C | – | 43600 | – | – | – |
| CO[C@H](C)CN1CC[C@]2(C)c3ccc(O)cc3C[C@H]1C2(C)C | – | 545 | – | – | – |
| CO[C@H](C)CN1CC[C@@]2(C)c3ccccc3C[C@@H]1C2(C)C | – | 29.9 | – | 42300 | 6.8 |
| CS[C@@H](C)CN1CC[C@]2(C)c3cc(O)ccc3C[C@@H]1[C@H]2C | – | 83 | 2.1 | 97 | – |
| CS[C@H](C)CN1CC[C@]2(C)c3cc(O)ccc3C[C@@H]1[C@H]2C | – | 406 | – | 236 | – |
| CO[C@@H](C)CN1CC[C@@]2(C)c3ccc(O)cc3C[C@@H]1C2(C)C | – | 7.1 | 2.1 | 18.2 | – |
| CO[C@H](C)CN1CC[C@@]2(C)c3cc(O)ccc3C[C@H]1[C@@H]2C | – | 76600 | > 30 | 34800 | – |
| CCO[C@@H](C)CN1CC[C@]2(C)c3cc(O)ccc3C[C@@H]1[C@H]2C | – | 1260 | – | – | – |
| C=CCN1CCC2(C)c3cccc(O)c3CC1C2(C)C (configuration not stated) | – | 630 | 10.4 | – | – |
| CO[C@H](C)CN1CC[C@]2(C)c3cc(O)ccc3C[C@@H]1[C@@H]2C | – | 248 | 7.2 | 146 | – |
| C=CCN1CC[C@@]2(C)c3cc(O)ccc3C[C@H]1[C@H]2C | – | 1210 | 8.2 | – | – |
| CO[C@@H](C)CN1CC[C@]2(C)c3ccc(O)cc3C[C@H]1C2(C)C | – | 685 | 81 | 1340 | – |
| CCO[C@H](C)CN1CC[C@]2(C)c3cc(O)ccc3C[C@@H]1[C@H]2C | – | 1290 | – | – | – |
| CC[C@H](CN1CC[C@]2(C)c3cc(O)ccc3C[C@@H]1[C@H]2C)OC | – | 557 | 3 | – | – |

| Structure (SMILES) | ED50 (Mus musculus [1]) [mg/kg] | Ki (Glutamate NMDA receptor) [nM] | ED50 (Mus musculus [2]) [mg/kg] | Ki (Mu-type opioid receptor) [nM] | ED50 (Mus musculus [3]) [mg/kg] |
| --- | --- | --- | --- | --- | --- |
| CS[C@@H](C)CN1CC[C@]2(C)c3cc(O)ccc3C[C@@H]1[C@@H]2C | – | 223 | 1.7 | 3.2 | – |
| CO[C@@H](C)CN1CC[C@]2(C)c3cc(O)ccc3C[C@H]1C2(C)C | – | 50400 | > 30 | 6020 | – |
| CCCN1CC[C@]2(C)c3cc(O)ccc3C[C@@H]1[C@H]2C | – | 373 | – | – | – |
| CO[C@@H](C)CN1CC[C@@]2(C)c3cc(O)ccc3C[C@H]1[C@@H]2C | – | > 100000 | – | – | – |
| CO[C@@H](C)CN1CC[C@@]2(C)c3cc(O)ccc3C[C@@H]1C2(C)C | – | 5.6 | 0.2 | 1.6 | – |
| C[C@@H]1[C@H]2Cc3ccc(O)cc3[C@@]1(C)CCN2C[C@@H](C)O | – | 425 | – | – | – |
| CO[C@H](C)CN1CC[C@]2(C)c3cc(O)ccc3C[C@@H]1[C@H]2C | – | 195 | 0.9 | 212 | – |
| CS[C@H](C)CN1CC[C@]2(C)c3cc(O)ccc3C[C@@H]1[C@@H]2C | – | 1090 | – | 7.7 | – |
| CCC[C@@H](CN1CC[C@]2(C)c3cc(O)ccc3C[C@@H]1[C@H]2C)OC | – | 490 | – | – | – |
| CO[C@H](C)CN1CC[C@@]2(C)c3ccc(O)cc3C[C@@H]1C2(C)C | – | 4.5 | 0.4 | 3400 | – |
| CO[C@H](C)CN1CC[C@]2(C)c3c(O)cccc3C[C@H]1C2(C)C | – | 364 | – | – | – |
| CCO[C@@H](C)CN1CC[C@]2(C)c3cc(O)ccc3C[C@@H]1[C@@H]2C | – | 1150 | – | – | – |
| CCO[C@H](C)CN1CC[C@]2(C)c3cc(O)ccc3C[C@@H]1[C@@H]2C | – | 1840 | – | – | – |
| CO[C@H](C)CN1CC[C@@]2(C)c3cc(O)ccc3C[C@H]1[C@H]2C | – | 9550 | > 30 | 18400 | – |
| C=CCN1CCC2(C)c3ccc(O)cc3CC1C2(C)C (configuration not stated) | – | 99 | 5 | – | – |
| CO[C@@H](C)CN1CC[C@@]2(C)c3cc(O)ccc3C[C@H]1[C@H]2C | – | 22000 | > 30 | 5300 | – |
| CCC[C@H](CN1CC[C@]2(C)c3cc(O)ccc3C[C@@H]1[C@H]2C)OC | – | 1840 | – | – | – |
| CO[C@@H](C)CN1CC[C@]2(C)c3cc(O)ccc3C[C@@H]1[C@H]2C | – | 35.7 | 0.6 | 3.5 | – |
| CO[C@@H](C)CN1CC[C@]2(C)c3cc(O)ccc3C[C@@H]1[C@@H]2C | – | 234 | 2.3 | 1 | – |
| CCCN1CC[C@@]2(C)c3cc(O)ccc3C[C@H]1[C@H]2C | – | 2850 | > 30 | – | – |
| COC(C)(C)CN1CC[C@]2(C)c3cc(O)ccc3C[C@@H]1[C@@H]2C | – | 281 | 2.9 | 5.6 | – |
| CO[C@H](C)CN1CC[C@]2(C)c3cc(O)ccc3C[C@H]1C2(C)C | – | 13900 | – | 14000 | – |
| CO[C@H](C)CN1CC[C@@]2(C)c3cc(O)ccc3C[C@@H]1C2(C)C | – | 12.4 | 0.7 | 108 | – |
